High-throughput results as filed in PubChem BioAssay.
Most compounds without a hit are left out; they make up all but 4.8% or so of the library.
T cruzi inh: blocks replication of Trypanosoma cruzi; T. cruzi beta-gal in NIH3T3, luminescence, 90 h; 300,000 compounds, 1.4% hits; inhibition, % (test concentration not listed);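 active = mean inhibition across valid replicates above about 55%, limit read from the data; inconclusive = mean below that limit but half or more replicates reach it; inactive = mean below it, under half of replicates reach it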;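 note: signal also drops with host cell toxicity which is not excluded here; 0% = plate median of DMSO wells and 100% = zero luminescence signal; higher percent means less beta-gal luminescence so fewer parasites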
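compound dosing = single 50 nL compound addition per well in DMSO | material = NIH/3T3 host cells with β-galactosidase reporter T. cruzi | input = 5,000 host fibroblasts per well | timing = ≥90 h infection period, 3 h prior cell attachment | read-out basis = percent inhibition of parasite-derived β-gal signal | detection = GalScreen β-gal luminescence, detergent lysis, 60 min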
SUMO Mot1 rescue: blocks SUMOylation pathway, rescuing yeast Mot1-301 growth | growth rescue, % at 18.8 µM | 320,000 compounds, 1% hits | S. cerevisiae Mot1-301 growth rescue, ATP luminescence, 38.5C; percent above DMSO median, 100 means doubled;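 active = every valid replicate shows activation above 250% relative to neutral control wells; inactive = the rest, any valid replicate at or below 250%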;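 note: OY570 slx delta 5 strain wells were the positive control but not used for scaling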
Beta cell apopt: beta cell apoptosis inhibition. AID 435005. protection from apoptosis, % (concentration not given with the values). INS-1E cytokine-induced death, ATP luminescence, 48 h; percent of positive-control rescue, neutral wells zero. 300,000 compounds, 0.8% hits;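 active = Every replicate reaches about 75%, or at least half do and their mean reaches it too, limit read from the data; inconclusive = At least half of replicates reach the limit but their mean does not; inactive = Under half of replicates reach the limit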;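 note: 0% = cytokine-treated negative control wells and 100% = positive control rescue; higher means more ATP so stronger rescue from cytokine killing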
CSC inhib: blocks cancer stem cells; cancer stem cell-like cells viability, luminescence; inhibition, % at 7.5 µM; 300,000 compounds, 1.1% hits; AID 2717; in the data active = inhibition above about 75%; inconclusive = no clear call, values can overlap the other calls; tested in HMLE shEcad cells
Efflux pump inh: antifungal efflux pump inhibition, Nile Red retention | S. cerevisiae Candida pump triplex | inhibition, % at 10 µM | 330,000 compounds, 0.44% hits;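 active = plate passing quality check with inhibition over a set limit, or well fluorescence over plate mean plus 4 SD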;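 note: Nile Red retained in pooled yeast measured as flow cytometry median fluorescence; 0% = buffer negative control and 100% = Enniatin B positive control; higher means more Nile Red kept so more efflux inhibition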
WT yeast gro inh: growth inhibition of WT yeast, mitochondrial fusion screen. inhibition, % at 10 µM. mitochondrial fusion phenotypic screen, WT strain. AID 1362. 190,000 compounds, 2.1% hits; in the data active = inhibition above about 58%; tested in S. cerevisiae
Active calls of the source: *; ? = inconclusive; . = not tested or not shown.

SMILES | T cruzi inh | SUMO Mot1 rescue | Beta cell apopt | CSC inhib | Efflux pump inh | WT yeast gro inh
Cc1ccc(NC(=S)NNS(=O)(=O)c2ccc3ccccc3c2)cc1Cl | -8.1 | 12.4 | -6.4 | -3.5 | 0.2 | -4.0
CCOC(=O)c1cn2nc(-c3ccc(OC)cc3)cc2nc1C1CCN(C(=O)OC(C)(C)C)CC1 | 59.2* | -13.5 | -6.7 | 35.0 | 0.5 | 24.3
Cc1cc(=O)oc(C)c1C(=O)Nc1ccc2nsnc2c1 | -11.4 | 1.9 | -3.7 | -3.2 | 0.1 | 94.1*
COc1ccccc1N1CCN(C(CNS(=O)(=O)c2ccccc2)c2cccnc2)CC1 (configuration not stated) | 28.4 | 3.2 | -3.4 | 8.0 | 0.1 | -8.2
Brc1ccc(OCc2ccccc2)c(CNCc2ccncc2)c1 | 56.2* | 261.9* | 1.5 | 3.7 | -2.6 | 43.9
CCN1CCN(Cc2cccc(Oc3ccccc3)c2)CC1 | 59.4* | 9.9 | 7.8 | 43.3 | 0.0 | 9.1
O=C(CN1CCN(c2ccc(O)cc2)CC1)N(C1CC1)C1CCS(=O)(=O)C1 (configuration not stated) | . | 2.8 | -7.9 | 5.9 | -0.2 | .
OC1CCCN(CC(O)COC(c2ccc(F)cc2)c2ccc(F)cc2)C1 (configuration not stated) | 0.7 | -6.6 | -3.8 | -18.4 | 0.2 | .
Cc1ccc(N/C=C2/Sc3ccccc3NC2=O)cc1 | 58.9* | -11.8 | 1.6 | -2.1 | 0.0 | 5.6
OCCNc1c2ccccc2nc2ccccc12 | 59.0* | 10.8 | . | 12.1 | -0.1 | 1.7
COc1ccc(/C=C2/N=C(c3cccs3)OC2=O)cc1OC(C)C | -17.9 | 891.9* | -1.8 | . | 0.1 | -3.4
N#C/C(=C\c1ccc(Sc2ccccc2)o1)c1nc2ccccc2[nH]1 | 60.9* | 94.8 | . | 8.5 | 0.0 | 0.7
CCCOc1ccc(C2=CSC3=NCCN23)cc1 | -1.6 | -2.6 | 0.9 | 40.1 | 0.1 | .
COc1cc(/C=N/NC(=O)c2ccc(COc3ccccc3Cl)o2)cc(Br)c1O | -5.3 | -4.0 | -4.8 | -10.6 | -0.1 | -12.6
CCN(C(=O)COC(=O)/C=C/c1cccc(Br)c1)C1CCS(=O)(=O)C1 (configuration not stated) | -7.2 | -9.5 | -4.9 | 11.2 | -1.1 | .
O=Cc1cn(-c2ccccc2)nc1-c1ccc(F)cc1 | -16.7 | -10.6 | . | 18.7 | 0.0 | .
CCN(c1ccccc1)S(=O)(=O)c1cnc[nH]1 | -2.3 | 1.6 | -8.3 | -5.6 | 0.1 | 59.4*
CCn1c(SCC(=O)O)nnc1-c1cccnc1 | -10.7 | 16.0 | -1.6 | -12.8 | 0.0 | -4.3
Cc1nn(-c2ccccc2)c(Cl)c1/C=N/NC(=O)CNc1n[nH]c(=O)[nH]c1=O | 2.8 | 14.4 | -3.6 | -12.4 | 0.0 | 3.9
CCN1CCN(C2=C(NS(=O)(=O)c3ccccc3)C(=O)c3ccccc3C2=O)CC1 | 0.6 | 13.1 | 81.7* | -14.3 | 0.0 | .
CCOc1ccc(C(=O)N/N=C(\c2ccccc2)c2ccccn2)cc1 | 54.3 | -4.3 | 97.0* | 61.2 | -0.1 | 68.9*
Cc1c(C)n(CCCN(C)C)c2ncnc(Nc3ccc(F)cc3)c12 | 61.0* | -1.7 | -3.3 | -13.6 | 0.3 | .
Cc1noc(C)c1COc1ccc(C(=O)Nc2ccccc2)cc1 | 1.2 | -16.0 | -1.0 | -8.4 | 0.0 | -10.9
CC#CC[N+](C)(C)CCCCCCCCCCCC | 73.3* | -2.1 | 104.2* | 33.0 | 0.2 | 83.3*
COc1ccccc1CNC(=O)c1ccccc1OCc1ccc(F)cc1 | 29.4 | 6.9 | 9.0 | 0.7 | 0.0 | 67.3*
SMILES | T cruzi inh | SUMO Mot1 rescue | Beta cell apopt | CSC inhib | Efflux pump inh | WT yeast gro inh
CS(=O)(=O)c1nc(S(=O)(=O)c2ccc(Cl)cc2)c(NCc2ccccn2)s1 | 10.1 | -20.4 | -10.9 | -13.8 | -0.2 | -3.3
CCc1ccccc1NC(=S)N(CCCN(C)C)Cc1cc2cc3c(cc2[nH]c1=O)OCO3 | 2.9 | -15.9 | -1.6 | -1.6 | -0.4 | 0.4
CC1CCN(CC(O)COCCC23CC4CC(CC(C4)C2)C3)CC1 (configuration not stated) | 61.2* | 92.2 | 13.8 | 51.8 | -0.1 | 43.2
Cc1cc(C)cc(N=Cc2ccc([N+](=O)[O-])s2)c1 | 37.1 | 8.6 | -1.6 | 5.3 | -0.5 | 41.4
Cn1c2c(c(=O)n(C)c1=O)C(C(F)(F)F)(C(F)(F)F)N=C(c1ccc(Cl)cc1)N2 | 24.2 | -6.3 | 139.4* | . | 0.1 | 26.4
C=C[C@H](CC(C)C)N(Cc1ccccc1)S(=O)(=O)N(Cc1ccccc1)[C@@H](C=C)CC(C)C | . | -15.5 | 83.7* | 15.9 | 0.1 | .
O=C(COc1ccccc1Br)Nc1ccc2c(c1)OCCCO2 | 3.4 | 1.6 | -2.2 | 1.3 | -0.1 | .
CSc1ccc(CN2C(=O)NC3(CCCCCCC3)C2=O)cc1 | 26.7 | 30.1 | -4.0 | 4.6 | 0.3 | 18.9
Cc1ccc(C(C)C)c(OCc2nnc3n2CCCCC3)c1 | -4.2 | 5.1 | . | -12.8 | -0.1 | -1.1
Cc1noc(-c2ccc(Cl)cc2)c1C(=O)O/N=C(\N)c1ccc(C(C)(C)C)cc1 | 40.9 | 0.2 | 39.4 | 171.0* | 0.1 | .
CC(C)(C)c1cc(NCc2ccccn2)n2ncc(-c3ccccc3)c2n1 | . | -46.8 | . | 77.8* | -0.1 | .
COC(=O)c1ccc(COc2ccccc2/C=C(\C#N)C(=O)Nc2c(C)cc(C)cc2C)cc1 | 47.1 | 11.7 | 21.7 | 117.0* | -0.3 | 7.5
CCOC(=O)C1CCCN(C(=O)c2cc(-c3ccncc3)nc3ccccc23)C1 (configuration not stated) | -0.1 | 79.2 | -2.1 | -6.9 | 0.0 | .
O=C(Nc1ccc(NC(=O)c2ccc(Cl)cc2Cl)cc1)c1ccc2c(c1)OCO2 | -6.5 | 6.6 | -7.0 | 17.2 | 0.4 | .
O=[N+]([O-])c1ccc(/C=C/C2=NN(c3ccccc3)C(c3ccco3)C2)o1 (configuration not stated) | 61.0* | . | . | . | . | 7.7
Cc1nnc(NC(=O)c2nc(S(=O)(=O)Cc3ccccc3C)ncc2Cl)s1 | -7.9 | -3.5 | -37.7 | 84.5* | -0.1 | .
CCOC(=O)C(C)c1nc2ccccc2[nH]c1=O (configuration not stated) | -9.1 | -2.5 | -1.8 | -6.6 | 0.1 | 72.8*
CC1CCCN(C(=O)CSc2nnc(-c3cccnc3)n2C2CCCCC2)C1 (configuration not stated) | -5.7 | 0.3 | 0.1 | 0.7 | 0.0 | 65.2*
O=C/C=C/c1coc2ccc3ccccc3c2c1=O | -14.0 | 12.3 | -3.9 | 7.3 | 0.2 | .
